ChEMBL document CHEMBL5058577, “EUbOPEN Chemogenomics Library 2 (Multiplex)” (2022)

System: U2OS
Assay: Multiplex assay against U2OS
Format: toxicity, cell-based
Conditions: human
Method in brief: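 Hoechst33342, BioTracker Green Microtubule Cytoskeleton Dye, MitoTracker Red and Annexin V Alexa Fluor 680 were added to live cells at seeding, and imaging on a CQ1 microscope at 37°C and 5% CO2 followed compound addition. Gating by CellPathfinder machine learning separated cells into Hoechst high-intensity objects or normal cells, then normal cells into healthy, pyknosed or fragmented nuclei, then pyknosed cells into mitotic or apoptotic. Per cents of healthy-nucleus cells are reported for the tubulin, mitochondrial-mass and membrane-permeability phenotypes.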

[1] = 12 h, 1 µM, compound concentration 1 uM, replicate 1
[2] = 12 h, 1 µM, compound concentration 1 uM, replicate 2
[3] = 12 h, 10 µM, compound concentration 10 uM, replicate 1
[4] = 12 h, 10 µM, compound concentration 10 uM, replicate 2
[5] = 24 h, 1 µM, compound concentration 1 uM, replicate 1
[6] = 24 h, 1 µM, compound concentration 1 uM, replicate 2
[7] = 24 h, 10 µM, compound concentration 10 uM, replicate 1
[8] = 24 h, 10 µM, compound concentration 10 uM, replicate 2
[9] = 48 h, 1 µM, compound concentration 1 uM, replicate 1
[10] = 48 h, 1 µM, compound concentration 1 uM, replicate 2
[11] = 48 h, 10 µM, compound concentration 10 uM, replicate 1
[12] = 48 h, 10 µM, compound concentration 10 uM, replicate 2

Structure (SMILES): CCn1c(-c2nc3cc(C(=O)N4CCCC(N)C4)ccc3n2C)cc2ccccc21.Cl (stereo unspecified)
- Population Apoptotic (%) [1]: 61%
- Population Fragmented Nuclei (%) [1]: 22%
- Population Healthy Nuclei (%) [1]: 67%
- Population Hoechst High Intensity Objects (%) [1]: 0%
- Population Membrane Permeable-Phenotype (%) [1]: 4%
- Population Mitochondria Different-Phenotype (%) [1]: 3%
- Population Mitotic Cells (%) [1]: 38%
- Population Normal (%) [1]: 99%
- Population Pyknosed Nuclei (%) [1]: 9%
- Population Tubulin-Different-Phenotype (%) [1]: 2%
- Total Cell Count [1]: 213
- Population Apoptotic (%) [2]: 100%
- Population Fragmented Nuclei (%) [2]: 18%
- Population Healthy Nuclei (%) [2]: 77%
- Population Hoechst High Intensity Objects (%) [2]: 5%
- Population Membrane Permeable-Phenotype (%) [2]: 15%
- Population Mitochondria Different-Phenotype (%) [2]: 18%
- Population Mitotic Cells (%) [2]: 0%
- Population Normal (%) [2]: 94%
- Population Pyknosed Nuclei (%) [2]: 3%
- Population Tubulin-Different-Phenotype (%) [2]: 13%
- Total Cell Count [2]: 90
- Population Apoptotic (%) [3]: 48%
- Population Fragmented Nuclei (%) [3]: 24%
- Population Healthy Nuclei (%) [3]: 56%
- Population Hoechst High Intensity Objects (%) [3]: 2%
- Population Membrane Permeable-Phenotype (%) [3]: 34%
- Population Mitochondria Different-Phenotype (%) [3]: 29%
- Population Mitotic Cells (%) [3]: 51%
- Population Normal (%) [3]: 97%
- Population Pyknosed Nuclei (%) [3]: 19%
- Population Tubulin-Different-Phenotype (%) [3]: 27%
- Total Cell Count [3]: 277
- Population Apoptotic (%) [4]: 54%
- Population Fragmented Nuclei (%) [4]: 21%
- Population Healthy Nuclei (%) [4]: 60%
- Population Hoechst High Intensity Objects (%) [4]: 1%
- Population Membrane Permeable-Phenotype (%) [4]: 25%
- Population Mitochondria Different-Phenotype (%) [4]: 55%
- Population Mitotic Cells (%) [4]: 45%
- Population Normal (%) [4]: 98%
- Population Pyknosed Nuclei (%) [4]: 18%
- Population Tubulin-Different-Phenotype (%) [4]: 48%
- Total Cell Count [4]: 135
- Population Apoptotic (%) [5]: 82%
- Population Fragmented Nuclei (%) [5]: 22%
- Population Healthy Nuclei (%) [5]: 68%
- Population Hoechst High Intensity Objects (%) [5]: 1%
- Population Membrane Permeable-Phenotype (%) [5]: 6%
- Population Mitochondria Different-Phenotype (%) [5]: 3%
- Population Mitotic Cells (%) [5]: 17%
- Population Normal (%) [5]: 98%
- Population Pyknosed Nuclei (%) [5]: 9%
- Population Tubulin-Different-Phenotype (%) [5]: 3%
- Total Cell Count [5]: 249
- Population Apoptotic (%) [6]: 66%
- Population Fragmented Nuclei (%) [6]: 25%
- Population Hoechst High Intensity Objects (%) [6]: 3%
- Population Membrane Permeable-Phenotype (%) [6]: 14%
- Population Mitochondria Different-Phenotype (%) [6]: 13%
- Population Mitotic Cells (%) [6]: 33%
- Population Normal (%) [6]: 96%
- Population Pyknosed Nuclei (%) [6]: 5%
- Population Tubulin-Different-Phenotype (%) [6]: 13%
- Total Cell Count [6]: 112
- Population Apoptotic (%) [7]: 62%
- Population Fragmented Nuclei (%) [7]: 27%
- Population Healthy Nuclei (%) [7]: 54%
- Population Hoechst High Intensity Objects (%) [7]: 2%
- Population Membrane Permeable-Phenotype (%) [7]: 16%
- Population Mitochondria Different-Phenotype (%) [7]: 34%
- Population Mitotic Cells (%) [7]: 38%
- Population Normal (%) [7]: 97%
- Population Pyknosed Nuclei (%) [7]: 17%
- Population Tubulin-Different-Phenotype (%) [7]: 11%
- Total Cell Count [7]: 288
- Population Apoptotic (%) [8]: 73%
- Population Fragmented Nuclei (%) [8]: 19%
- Population Healthy Nuclei (%) [8]: 64%
- Population Hoechst High Intensity Objects (%) [8]: 3%
- Population Membrane Permeable-Phenotype (%) [8]: 20%
- Population Mitochondria Different-Phenotype (%) [8]: 53%
- Population Mitotic Cells (%) [8]: 26%
- Population Normal (%) [8]: 96%
- Population Pyknosed Nuclei (%) [8]: 16%
- Population Tubulin-Different-Phenotype (%) [8]: 26%
- Total Cell Count [8]: 146
- Population Apoptotic (%) [9]: 75%
- Population Fragmented Nuclei (%) [9]: 16%
- Population Healthy Nuclei (%) [9]: 76%
- Population Hoechst High Intensity Objects (%) [9]: 2%
- Population Membrane Permeable-Phenotype (%) [9]: 8%
- Population Mitochondria Different-Phenotype (%) [9]: 3%
- Population Mitotic Cells (%) [9]: 25%
- Population Normal (%) [9]: 97%
- Population Pyknosed Nuclei (%) [9]: 6%
- Population Tubulin-Different-Phenotype (%) [9]: 5%
- Total Cell Count [9]: 354
- Population Apoptotic (%) [10]: 70%
- Population Fragmented Nuclei (%) [10]: 22%
- Population Healthy Nuclei (%) [10]: 70%
- Population Hoechst High Intensity Objects (%) [10]: 4%
- Population Membrane Permeable-Phenotype (%) [10]: 10%
- Population Mitochondria Different-Phenotype (%) [10]: 9%
- Population Mitotic Cells (%) [10]: 30%
- Population Normal (%) [10]: 95%
- Population Pyknosed Nuclei (%) [10]: 7%
- Population Tubulin-Different-Phenotype (%) [10]: 8%
- Total Cell Count [10]: 145
- Population Apoptotic (%) [11]: 78%
- Population Fragmented Nuclei (%) [11]: 26%
- Population Healthy Nuclei (%) [11]: 53%
- Population Hoechst High Intensity Objects (%) [11]: 5%
- Population Membrane Permeable-Phenotype (%) [11]: 23%
- Population Mitochondria Different-Phenotype (%) [11]: 22%
- Population Mitotic Cells (%) [11]: 21%
- Population Normal (%) [11]: 94%
- Population Pyknosed Nuclei (%) [11]: 19%
- Population Tubulin-Different-Phenotype (%) [11]: 11%
- Total Cell Count [11]: 353
- Population Apoptotic (%) [12]: 77%
- Population Fragmented Nuclei (%) [12]: 18%
- Population Healthy Nuclei (%) [12]: 64%
- Population Hoechst High Intensity Objects (%) [12]: 6%
- Population Membrane Permeable-Phenotype (%) [12]: 24%
- Population Mitochondria Different-Phenotype (%) [12]: 39%
- Population Mitotic Cells (%) [12]: 22%
- Population Normal (%) [12]: 93%
- Population Pyknosed Nuclei (%) [12]: 16%
- Population Tubulin-Different-Phenotype (%) [12]: 19%
- Total Cell Count [12]: 173
